RORA inh – inhibitors of human nuclear receptor RORA; P35398; CHO-K1 Gal4-RORA LBD luciferase reporter, luminescence; inhibition, % at 10 µM; actives 0.43% (n = 65,000);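 active = inhibition above the mean of all tested compounds plus 3 SD, cut at about 52% in these data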;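 note: 0% = RORA-transfected cells with DMSO and 100% = mock-transfected cells lacking RORA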
Target sequence (P35398 whole entry, looked up, the tested form may be a part): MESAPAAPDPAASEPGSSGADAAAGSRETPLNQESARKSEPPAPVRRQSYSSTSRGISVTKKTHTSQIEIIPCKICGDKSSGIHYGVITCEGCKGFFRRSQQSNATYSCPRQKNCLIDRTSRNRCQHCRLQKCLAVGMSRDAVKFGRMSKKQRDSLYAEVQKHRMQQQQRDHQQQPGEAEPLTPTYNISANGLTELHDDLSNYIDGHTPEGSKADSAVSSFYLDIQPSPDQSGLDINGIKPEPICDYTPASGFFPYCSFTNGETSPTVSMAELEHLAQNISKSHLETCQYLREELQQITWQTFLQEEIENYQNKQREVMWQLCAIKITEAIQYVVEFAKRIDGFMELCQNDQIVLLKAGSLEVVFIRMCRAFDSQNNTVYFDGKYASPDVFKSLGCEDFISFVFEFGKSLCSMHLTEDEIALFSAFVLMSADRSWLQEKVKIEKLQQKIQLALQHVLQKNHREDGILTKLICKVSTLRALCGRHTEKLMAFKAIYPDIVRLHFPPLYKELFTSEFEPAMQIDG
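Material: transiently transfected CHO-K1 cells, Gal4-DBD/human RORA-LBD fusion plus 5xGal4-luciferase reporter; doses: single concentration per compound, 10 µM final; incubation: 20 h at 37 °C; detection: luminescence from basal luciferase reporter expression; read-out: % inhibition of basal luciferase versus +RORA/-RORA DMSO controls; replication: tested once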
Starred values were filed as active, the others as inactive. The full list was thinned out, with hits kept by preference.

SMILES | RORA inh
O=C1CCCN1CN(C(=O)c1ccc2c(c1)OCO2)c1ccc(F)cc1 | -20
CCCC(=O)Nc1nc(-c2ccc3c(c2)OCCO3)cs1 | -63
O=C(Nc1ccc(N2CCOCC2)c(Cl)c1)C1CCCCC1 | -49
CCN(CC)S(=O)(=O)c1ccc2c(c1)c(=O)c(C(=O)N1CCN(c3ccccc3)CC1)cn2C | 0
CCOc1ccc(-c2nc(CSCC(=O)NCc3ccco3)c(C)o2)cc1 | 94*
O=C(NC1CCCCC1)C1CCN(S(=O)(=O)N2CCOCC2)CC1 | 20
COc1ccc(CCNC(=O)C2CCCN(C(=O)N(C)C)C2)c(OC)c1 (configuration not stated) | -14
CCn1c(SCC(=O)c2c(N)n(C)c(=O)n(C)c2=O)nc2sc(C)c(C)c2c1=O | 13
COc1ccc(-c2cc3nc4n(c(=O)c3s2)CCOC4)cc1 | 60*
O=C(CN1CCC(n2nnc3ccccc32)CC1)NCc1cccs1 | 8
CCOC(=O)Cn1c(CCC(=O)O)ccc1-c1ccc(F)cc1 | 17
COCCNC(=O)CSCc1nc(-c2ccc(SC)cc2)oc1C | 89*
Cc1c(C(=O)Nc2ccncc2)oc2c1C(=O)CC(C)(C)C2 | 6
Cc1csc(SCCn2c(N3CCCC3)nc3c2c(=O)[nH]c(=O)n3C)n1 | 8
CC1CCCCC1NS(=O)(=O)c1ccc(S(=O)(=O)N2CCCC2)cc1 (configuration not stated) | 18
O=C(c1ccc(Cn2c(=O)[nH]c3ccccc3c2=O)cc1)N1CCN(c2ccccc2)CC1 | -10
c1ccc(N2CCN(c3ccccc3)C2c2cccs2)cc1 | -58
CCN(CC)C(=O)c1sc2nc(-c3ccc(OC)cc3)cn2c1C | -98
CCOC(=O)C1C(C)=CC(=O)CC1c1ccco1 (configuration not stated) | -3
COc1cc2c(cc1OC)CN(C(=O)CSc1nc(N)c(C#N)cc1C#N)CC2 | -5
COc1cccc(-c2nnc3n2N=C(C(C)(C)C)CS3)c1 | 62*
COC(=O)c1cccc(OC(N)=O)c1 | -3
CCOC(=O)C1CCN(C(=O)CNS(=O)(=O)c2ccc(Br)s2)CC1 | -10
Cc1ccc(-c2nc3nc4ccccc4nc3n2Cc2ccco2)cc1 | 68*
O=C(c1ccc(-c2nnc(-c3ccccc3)o2)cc1)N1CCCCCC1 | -60
SMILES | RORA inh
Cc1ccc(C(=O)CSc2nnc(CNc3ccc(C)cc3C)o2)cc1 | -3
COc1ccc2cc(C3(C)NC(=O)N(CC(=O)NCc4ccco4)C3=O)ccc2c1 (configuration not stated) | -1
CCOc1ccc(-c2cc(CCCC(=O)NCCCOC)no2)cc1 | 58*
COCc1nc(-c2ccc(-c3ccc(OC)cc3)nc2OC)no1 | -49
COc1ccc(NC(=O)c2cnc3ccccn3c2=O)cc1OC | -53
O=C(Nc1ccc(CN2CCOCC2)cc1)c1cccc(F)c1 | -37
COCCCN(C(C)=O)c1nc(-c2ccc(OC)cc2)cs1 | -84
O=C(O)CNC1=NCCC1 | -16
CC1CCCCC1NC(=O)CSc1nc2ccccc2c(=O)n1Cc1ccco1 (configuration not stated) | 17
CCOC(=O)c1[nH]c(C)c(C(=O)Nc2cccc(Cl)c2C)c1C | -64
CCN(C1CCCCC1)S(=O)(=O)c1ccc(S(=O)(=O)NCc2ccncc2)cc1 | 69*
CCOc1ccc(C2=Nn3c(nnc3-c3ccccc3OC)SC2)cc1 | 54*
CC1(C)CC(=O)c2cc(OCC(=O)NCCN3CCCc4ccccc43)ccc2O1 | -5
CS(=O)(=O)c1nc(-c2ccco2)cc(C(F)(F)F)n1 | 54*
CC(=O)OC1=C(C#N)Cn2ccc3cccc1c32 | -4
CC1(C)NC(=O)N(CC(O)COc2ccc(N3C(=O)c4ccccc4C3=O)cc2)C1=O (configuration not stated) | -17
O=C(Nc1nnc(C(F)(F)F)s1)c1cccnc1 | -66
COc1ccc(-c2nc(CS(=O)CC(=O)NCc3ccco3)c(C)o2)cc1 (configuration not stated) | -13
COc1cc(-c2nnc3sc(-c4cccnc4)nn23)cc(OC)c1OC | 15
CC1(C)COCN1S(=O)(=O)c1ccc(C(=O)Nc2nnc(-c3ccc(Cl)s3)o2)cc1 | 53*
O=C(CSc1nc2ccccc2[nH]1)N1CCCCC1 | -52
O=C(Nc1ccccc1)NC1(C(=O)N2CCN(c3ncccn3)CC2)CCCCC1 | -16
CC(=O)Nn1c(-c2ccccc2)cc2ccccc21 | -14
CCCCN1c2cc(C)c(O)cc2C(C(=O)OCC)C1C (configuration not stated) | 5
Cc1oc(-c2cccc(Cl)c2)nc1CN1CCC(C(=O)NCCCN2CCCC2=O)CC1 | -2
O=C(Nc1ccc(Cc2ccncc2)cc1)c1ccco1 | -32
O=C(CSc1nnnn1-c1ccccc1)Nc1nsc(-c2ccc(Cl)cc2)n1 | 71*
CCC(=O)Nc1ccc(C(=O)Nc2ccc3c(c2)OCO3)cc1 | -31

Bioassay records deposited in PubChem by The Scripps Research Institute Molecular Screening Center.
